Measurements reported in ChEMBL document CHEMBL1157912, “Impact of nature and length of linker incorporated in agonists on toll-like receptor 9-mediated immune responses” (J Med Chem, 2010).

What was measured:
[1] = molecular target: T1, Toll-like receptor 9 (Mus musculus) (UniProt Q9EQU3); assay: Activation of mouse TLR9 expressed in HEK293 cells assessed as induction of NF-kappaB activity after 18 hrs by SEAP assay; assay type: cell-based
T1 sequence (whole entry): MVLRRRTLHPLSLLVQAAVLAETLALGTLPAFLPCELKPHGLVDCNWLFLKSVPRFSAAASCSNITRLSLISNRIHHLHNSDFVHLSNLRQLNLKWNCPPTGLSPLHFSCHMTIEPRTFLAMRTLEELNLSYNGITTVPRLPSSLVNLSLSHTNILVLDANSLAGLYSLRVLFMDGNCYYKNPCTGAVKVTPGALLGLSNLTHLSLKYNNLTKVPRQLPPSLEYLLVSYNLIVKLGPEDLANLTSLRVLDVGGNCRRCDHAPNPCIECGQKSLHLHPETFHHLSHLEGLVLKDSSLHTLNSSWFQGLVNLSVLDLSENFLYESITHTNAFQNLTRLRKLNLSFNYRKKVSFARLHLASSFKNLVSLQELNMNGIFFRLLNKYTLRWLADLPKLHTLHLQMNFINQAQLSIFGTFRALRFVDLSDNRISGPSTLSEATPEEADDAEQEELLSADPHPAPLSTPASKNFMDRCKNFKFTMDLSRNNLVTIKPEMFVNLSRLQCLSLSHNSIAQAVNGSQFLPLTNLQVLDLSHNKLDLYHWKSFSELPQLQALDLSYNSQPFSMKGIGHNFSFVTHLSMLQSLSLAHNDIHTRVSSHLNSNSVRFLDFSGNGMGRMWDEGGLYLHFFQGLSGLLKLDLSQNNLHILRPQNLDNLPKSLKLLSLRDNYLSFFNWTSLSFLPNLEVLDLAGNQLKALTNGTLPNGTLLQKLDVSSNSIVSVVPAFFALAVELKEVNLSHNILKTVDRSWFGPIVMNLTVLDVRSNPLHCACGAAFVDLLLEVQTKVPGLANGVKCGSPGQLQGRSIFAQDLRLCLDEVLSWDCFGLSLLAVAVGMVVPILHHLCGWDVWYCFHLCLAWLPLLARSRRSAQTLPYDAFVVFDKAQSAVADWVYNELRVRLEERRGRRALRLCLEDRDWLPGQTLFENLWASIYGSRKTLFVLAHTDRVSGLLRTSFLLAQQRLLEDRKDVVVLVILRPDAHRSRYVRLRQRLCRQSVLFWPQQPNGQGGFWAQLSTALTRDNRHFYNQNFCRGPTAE
In short: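 HEK293 cells stably expressing mouse TLR9 were grown in DMEM with 10% heat-inactivated FBS. At 80% confluence they were transiently transfected with a SEAP reporter plasmid (100 ng/well, lipofectamine) for 6 h. Medium was then replaced and agonists were added for 18 h. Supernatant SEAP was read with QuantiBlue substrate at 620-645 nm. Results are expressed as fold NF-κB activity over PBS control.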

[2] = molecular target: T1, Toll-like receptor 9 (Mus musculus); assay: Induction of TLR9-mediated IL12 production in C57BL/6 mouse spleen cells after 24 hrs by ELISA; assay type: cell-based
In short: (§1)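 C57BL/6 mouse spleen cells were cultured with agonists at 0.1, 0.3, 1, 3 and 10 μg/mL for 24 h. Secreted IL-12 and IL-6 in the supernatants were measured by ELISA. Values are averages of triplicate wells from one representative of at least two independent experiments.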

[3] = molecular target: T1, Toll-like receptor 9 (Mus musculus); assay: Induction of TLR9-mediated IL6 production in C57BL/6 mouse spleen cells after 24 hrs by ELISA; assay type: cell-based; in short: as §1
[4] = molecular target: T2, Toll-like receptor 9 (Homo sapiens) (UniProt Q9NR96); assay: Induction of TLR9-mediated immune stimulation in human PBMC assessed as IL1Ralpha production at 10 ug/ml after 24 hrs by luminex multiplex assay (RVb = 0.12 +/- 0.03 ng/ml)
T2 sequence (whole entry): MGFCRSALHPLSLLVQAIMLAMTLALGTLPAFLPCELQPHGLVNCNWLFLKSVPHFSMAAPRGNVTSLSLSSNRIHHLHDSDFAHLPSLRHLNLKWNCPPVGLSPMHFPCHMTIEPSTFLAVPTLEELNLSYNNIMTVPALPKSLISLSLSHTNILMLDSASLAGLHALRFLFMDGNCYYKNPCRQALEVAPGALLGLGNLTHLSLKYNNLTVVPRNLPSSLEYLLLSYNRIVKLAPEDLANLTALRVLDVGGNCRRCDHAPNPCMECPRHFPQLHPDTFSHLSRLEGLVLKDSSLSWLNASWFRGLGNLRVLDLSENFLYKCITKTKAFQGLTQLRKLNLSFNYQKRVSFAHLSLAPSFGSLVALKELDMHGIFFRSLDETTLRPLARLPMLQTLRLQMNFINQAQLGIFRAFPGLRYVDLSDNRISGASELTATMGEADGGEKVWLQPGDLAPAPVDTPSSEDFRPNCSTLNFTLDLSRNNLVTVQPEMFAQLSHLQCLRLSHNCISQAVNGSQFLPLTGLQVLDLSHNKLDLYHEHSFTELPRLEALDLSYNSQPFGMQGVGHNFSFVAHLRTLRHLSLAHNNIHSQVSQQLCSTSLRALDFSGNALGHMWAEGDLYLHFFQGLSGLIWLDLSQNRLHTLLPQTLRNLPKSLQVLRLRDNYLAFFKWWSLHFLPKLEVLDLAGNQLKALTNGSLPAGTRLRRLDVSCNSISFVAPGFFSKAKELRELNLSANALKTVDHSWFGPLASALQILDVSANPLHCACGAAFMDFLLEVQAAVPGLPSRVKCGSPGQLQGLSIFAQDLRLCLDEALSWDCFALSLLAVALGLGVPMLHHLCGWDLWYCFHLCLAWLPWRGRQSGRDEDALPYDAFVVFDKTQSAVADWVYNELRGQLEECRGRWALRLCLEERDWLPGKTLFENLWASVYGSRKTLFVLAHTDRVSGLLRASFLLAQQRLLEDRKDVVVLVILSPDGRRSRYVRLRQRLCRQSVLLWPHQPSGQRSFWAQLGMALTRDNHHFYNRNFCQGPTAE

[5] = molecular target: T2, Toll-like receptor 9 (Homo sapiens); assay: Induction of TLR9-mediated immune stimulation in human PBMC assessed as IL6 production at 10 ug/ml after 24 hrs by luminex multiplex assay (RVb = 0.01 ng/ml)
[6] = molecular target: T2, Toll-like receptor 9 (Homo sapiens); assay: Induction of TLR9-mediated immune stimulation in human PBMC assessed as MIP1alpha production at 10 ug/ml after 24 hrs by luminex multiplex assay (RVb = 0.01 ng/ml)
[7] = molecular target: T2, Toll-like receptor 9 (Homo sapiens); assay: Induction of TLR9-mediated immune stimulation in human PBMC assessed as MIP1beta production at 2 ug/ml after 24 hrs by luminex multiplex assay (RVb = 0.03 +/- 0.02 ng/ml)
[8] = molecular target: T2, Toll-like receptor 9 (Homo sapiens); assay: Induction of TLR9-mediated immune stimulation in human PBMC assessed as MIP1beta production at 10 ug/ml after 24 hrs by luminex multiplex assay (RVb = 0.03 +/- 0.02 ng/ml)
[9] = molecular target: T2, Toll-like receptor 9 (Homo sapiens); assay: Induction of TLR9-mediated immune stimulation in human PBMC assessed as MCP1 production at 2 ug/ml after 24 hrs by luminex multiplex assay (RVb = 0.08 +/- 0.02 ng/ml)
[10] = molecular target: T2, Toll-like receptor 9 (Homo sapiens); assay: Induction of TLR9-mediated immune stimulation in human PBMC assessed as MCP1 production at 10 ug/ml after 24 hrs by luminex multiplex assay (RVb = 0.08 +/- 0.02 ng/ml)

Activity [1]	Activity [2]	Activity [3]	Activity [4]	Activity [5]	Activity [6]	Activity [7]	Activity [8]	Activity [9]	Activity [10]	SMILES
Dose-dependent effect	Dose-dependent effect	Dose-dependent effect	29.6 ng/mL	0.73 ng/mL	0.32 ng/mL	0.81 ng/mL	1.76 ng/mL	13.2 ng/mL	43.5 ng/mL	Cc1cn([C@H]2C[C@H](OCC[C@H](O)COP(=O)(S)O[C@H]3C[C@H](n4cc(C)c(=O)[nH]c4=O)O[C@@H]3COP(=O)(S)O[C@H]3[C@@H](O)[C@H](n4ccc(N)nc4=O)O[C@@H]3COP(=O)(S)O[C@H]3C[C@H](n4cc(C)c(=O)[nH]c4=O)O[C@@H]3COP(=O)(S)O[C@H]3C[C@H](n4cc(C)c(=O)[nH]c4=O)O[C@@H]3COP(=O)(S)O[C@H]3C[C@H](n4ccc5c(=O)[nH]c(N)nc54)O[C@@H]3COP(=O)(S)O[C@H]3[C@@H](O)[C@H](n4ccc(N)nc4=O)O[C@@H]3COP(=O)(S)O[C@H]3C[C@H](n4cc(C)c(=O)[nH]c4=O)O[C@@H]3COP(=O)(S)O[C@H]3[C@@H](O)[C@H](n4cnc5c(=O)[nH]c(N)nc54)O[C@@H]3COP(=O)(S)O[C@H]3C[C@H](n4cc(C)c(=O)[nH]c4=O)O[C@@H]3COP(=O)(S)O[C@H]3[C@@H](O)[C@H](n4ccc(N)nc4=O)O[C@@H]3COP(=O)(S)O[C@H]3C[C@H](n4cc(C)c(=O)[nH]c4=O)O[C@@H]3CO)[C@@H](COP(=O)(S)O[C@H]3[C@@H](O)[C@H](n4ccc(N)nc4=O)O[C@@H]3COP(=O)(S)O[C@H]3C[C@H](n4cc(C)c(=O)[nH]c4=O)O[C@@H]3COP(=O)(S)O[C@H]3C[C@H](n4cc(C)c(=O)[nH]c4=O)O[C@@H]3COP(=O)(S)O[C@H]3C[C@H](n4ccc5c(=O)[nH]c(N)nc54)O[C@@H]3COP(=O)(S)O[C@H]3[C@@H](O)[C@H](n4ccc(N)nc4=O)O[C@@H]3COP(=O)(S)O[C@H]3C[C@H](n4cc(C)c(=O)[nH]c4=O)O[C@@H]3COP(=O)(S)O[C@H]3[C@@H](O)[C@H](n4cnc5c(=O)[nH]c(N)nc54)O[C@@H]3COP(=O)(S)O[C@H]3C[C@H](n4cc(C)c(=O)[nH]c4=O)O[C@@H]3COP(=O)(S)O[C@H]3[C@@H](O)[C@H](n4ccc(N)nc4=O)O[C@@H]3COP(=O)(S)O[C@H]3C[C@H](n4cc(C)c(=O)[nH]c4=O)O[C@@H]3CO)O2)c(=O)[nH]c1=O (some centres undefined)
–	Dose-dependent effect	Dose-dependent effect	33.8 ng/mL	0.03 ng/mL	0.07 ng/mL	0.07 ng/mL	0.15 ng/mL	0.2 ng/mL	0.37 ng/mL	Cc1cn([C@H]2C[C@H](OCC(O)COP(=O)(S)O[C@H]3C[C@H](n4cc(C)c(=O)[nH]c4=O)O[C@@H]3COP(=O)(S)O[C@H]3[C@@H](O)[C@H](n4ccc(N)nc4=O)O[C@@H]3COP(=O)(S)O[C@H]3[C@@H](O)[C@H](n4cnc5c(N)ncnc54)O[C@@H]3COP(=O)(S)O[C@H]3[C@@H](O)[C@H](n4cnc5c(N)ncnc54)O[C@@H]3COP(=O)(S)O[C@H]3[C@@H](O)[C@H](n4ccc(N)nc4=O)O[C@@H]3COP(=O)(S)O[C@H]3[C@@H](O)[C@H](n4ccc(N)nc4=O)O[C@@H]3COP(=O)(S)O[C@H]3[C@@H](O)[C@H](n4cnc5c(N)ncnc54)O[C@@H]3COP(=O)(S)O[C@H]3[C@@H](O)[C@H](n4ccc(N)nc4=O)O[C@@H]3COP(=O)(S)O[C@H]3[C@@H](O)[C@H](n4cnc5c(N)ncnc54)O[C@@H]3COP(=O)(S)O[C@H]3[C@@H](O)[C@H](n4ccc(N)nc4=O)O[C@@H]3COP(=O)(S)O[C@H]3[C@@H](O)[C@H](n4cnc5c(N)ncnc54)O[C@@H]3CO)[C@@H](COP(=O)(S)O[C@H]3[C@@H](O)[C@H](n4ccc(N)nc4=O)O[C@@H]3COP(=O)(S)O[C@H]3[C@@H](O)[C@H](n4cnc5c(N)ncnc54)O[C@@H]3COP(=O)(S)O[C@H]3[C@@H](O)[C@H](n4cnc5c(N)ncnc54)O[C@@H]3COP(=O)(S)O[C@H]3[C@@H](O)[C@H](n4ccc(N)nc4=O)O[C@@H]3COP(=O)(S)O[C@H]3[C@@H](O)[C@H](n4ccc(N)nc4=O)O[C@@H]3COP(=O)(S)O[C@H]3[C@@H](O)[C@H](n4cnc5c(N)ncnc54)O[C@@H]3COP(=O)(S)O[C@H]3[C@@H](O)[C@H](n4ccc(N)nc4=O)O[C@@H]3COP(=O)(S)O[C@H]3[C@@H](O)[C@H](n4cnc5c(N)ncnc54)O[C@@H]3COP(=O)(S)O[C@H]3[C@@H](O)[C@H](n4ccc(N)nc4=O)O[C@@H]3COP(=O)(S)O[C@H]3[C@@H](O)[C@H](n4cnc5c(N)ncnc54)O[C@@H]3CO)O2)c(=O)[nH]c1=O (some centres undefined)
